Results as given in ChEMBL document CHEMBL1126238, “Chemical and enzyme-mediated oxidation of the serotonergic neurotoxin 5,7-dihydroxytryptamine: mechanistic insights” (J Med Chem, 1992).

Key:
Assay type in all cases: ADME
[1] = Effect of transition metal ion Cu2+ (10 uM) on the initial rate of oxygen consumption during the autooxidation
Summary of the method: (§1)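 5,7-Dihydroxytryptamine (1.0 mM) in 3.0 mL air-saturated pH 7.4 phosphate buffer (ionic strength 0.1), 37 °C, with metal ion and/or chelator (DTPA or EDTA) added; Cu2+ supplied as CuSO4. The initial O2 consumption rate (nmol O2/min) was read with a Clark-type oxygen electrode. Values are mean (n ≥ 2) ± SD.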

[2] = Effect of transition metal ion and complexing agent [Fe2+] (100 uM) +EDTA (10 uM) on the initial rate of oxygen consumption during the autooxidation; summary of the method: as §1
[3] = Effect of transition metal ion [Fe2+] (10 uM) on the initial rate of oxygen consumption during the autooxidation; summary of the method: as §1
[4] = Effect of transition metal ion and complexing agent Mn2+ (100 uM) +EDTA (10 uM) on the initial rate of oxygen consumption during the autooxidation; summary of the method: as §1
[5] = Influence of tyrosinase enzyme (18 units/mL) on the initial rate of oxygen consumption at a pH of 7.4.; conditions: pH 7.4
Summary of the method: (§2)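 5,7-Dihydroxytryptamine (1.0 mM) in 3.0 mL air-saturated phosphate buffer (ionic strength 0.1) at the stated pH, with bovine ceruloplasmin or mushroom tyrosinase at the listed units/mL. Initial O2 consumption (nmol O2/min) was recorded with a Clark-type oxygen electrode.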

[6] = Effect of transition metal ion and complexing agent [Fe2+] (100 uM) +DTPA (10 uM) on the initial rate of oxygen consumption during the autooxidation; summary of the method: as §1
[7] = Influence of superoxide dismutase SOD (333 units/mL) on the transition metal [Fe2+] (100 uM) ion mediated autoxidation.
Summary of the method: (§3)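 5,7-Dihydroxytryptamine (1.0 mM, 3.0 mL) in pH 7.4 phosphate buffer (ionic strength 0.1) at 37 °C. Runs contained 10 μM Cu2+ (as CuSO4) or 100 μM Fe2+, Fe3+ or Mn2+, alone or with catalase (100 μg/mL) or SOD (333 units/mL). The initial O2 uptake rate was measured by Clark-type oxygen electrode. Values are mean (n ≥ 2) ± SD.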

[8] = Effect of transition metal ion [Fe3+] (200 uM) on the initial rate of oxygen consumption during the autooxidation; summary of the method: as §1
[9] = Effect of transition metal ion Mn2+ (10 uM) on the initial rate of oxygen consumption during the autooxidation; summary of the method: as §1
[10] = Effect of transition metal ion Cu2+ (1 uM) on the initial rate of oxygen consumption during the autooxidation; summary of the method: as §1
[11] = Influence of superoxide dismutase SOD (333 units/mL) on the transition metal [Fe3+] (100 uM) ion mediated autoxidation.; summary of the method: as §3
[12] = Influence of Catalase (100 ug/mL) on the transition metal Mn2+ (100 uM) ion mediated autoxidation.; summary of the method: as §3
[13] = Influence of ceruplasmin enzyme (10.5 units/mL) on the initial rate of oxygen consumption at a pH of 7.4.; conditions: pH 7.4; summary of the method: as §2
[14] = Effect of transition metal ion and complexing agent [Fe3+] (100 uM) +DTPA (10 uM) on the initial rate of oxygen consumption during the autooxidation; summary of the method: as §1
[15] = Effect of transition metal ion [Fe3+] (50 uM) on the initial rate of oxygen consumption during the autooxidation; summary of the method: as §1
[16] = Effect of complexing agent EDTA (1 uM) on the initial rate of oxygen consumption during the autooxidation; summary of the method: as §1
[17] = Effect of transition metal ion Mn2+ (50 uM) on the initial rate of oxygen consumption during the autooxidation; summary of the method: as §1
[18] = Influence of Catalase (100 ug/mL) on the transition metal [Fe2+] (100 uM) ion mediated autoxidation.; summary of the method: as §3
[19] = Effect of transition metal ion and complexing agent Cu2+ (10 uM) +DTPA (1 uM) on the initial rate of oxygen consumption during the autooxidation; summary of the method: as §1
[20] = Influence of ceruplasmin enzyme (10.5 units/mL) on the initial rate of oxygen consumption at a pH of 6.4.; conditions: pH 6.4; summary of the method: as §2
[21] = Effect of transition metal ion [Fe3+] (100 uM) on the initial rate of oxygen consumption during the autooxidation; summary of the method: as §1
[22] = Influence of tyrosinase enzyme (4.5 units/mL) on the initial rate of oxygen consumption at a pH of 7.4.; conditions: pH 7.4; summary of the method: as §2
[23] = Influence of superoxide dismutase SOD (333 units/mL) on the transition metal Mn2+ (100 uM) ion mediated autoxidation.; summary of the method: as §3
[24] = Influence of Catalase (100 ug/mL) on the transition metal [Fe3+] (100 uM) ion mediated autoxidation.; summary of the method: as §3
[25] = Effect of transition metal ion [Fe3+] (10 uM) on the initial rate of oxygen consumption during the autooxidation; summary of the method: as §1
[26] = Effect of transition metal ion and complexing agent Mn2+ (100 uM) +DTPA (10 uM) on the initial rate of oxygen consumption during the autooxidation; summary of the method: as §1
[27] = Influence of ceruplasmin enzyme (42.0 units/mL) on the initial rate of oxygen consumption at a pH of 7.4.; conditions: pH 7.4; summary of the method: as §2
[28] = Influence of peroxidase enzyme (5 units/mL) on the initial rate of oxygen consumption at a pH of 7.4.; conditions: pH 7.4
Summary of the method: (§4)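 Substrate 5,7-dihydroxytryptamine, 1.0 mM, in 3.0 mL air-saturated pH 7.4 phosphate buffer (ionic strength 0.1). Peroxidase was added at the listed units/mL, either with 1.0 mM H2O2 or with no H2O2. The initial O2 consumption rate was measured with a Clark-type oxygen electrode.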

[29] = Effect of complexing agent DTPA (10 uM) on the initial rate of oxygen consumption during the autooxidation; summary of the method: as §1
[30] = Effect of transition metal ion Cu2+ (20 uM) on the initial rate of oxygen consumption during the autooxidation; summary of the method: as §1
[31] = Effect of transition metal ion and complexing agent Cu2+ (10 uM) +EDTA (1 uM) on the initial rate of oxygen consumption during the autooxidation; summary of the method: as §1
[32] = Effect of transition metal ion Cu2+ (40 uM) on the initial rate of oxygen consumption during the autooxidation; summary of the method: as §1
[33] = Influence of Catalase (100 ug/mL) on the transition metal Cu2+ (10 uM) ion mediated autoxidation.; summary of the method: as §3
[34] = Effect of transition metal ion [Fe2+] (200 uM) on the initial rate of oxygen consumption during the autooxidation; summary of the method: as §1
[35] = Effect of complexing agent DTPA (1 uM) on the initial rate of oxygen consumption during the autooxidation; summary of the method: as §1
[36] = Effect of transition metal ion [Fe2+] (50 uM) on the initial rate of oxygen consumption during the autooxidation; summary of the method: as §1
[37] = Influence of tyrosinase enzyme (36 units/mL) on the initial rate of oxygen consumption at a pH of 7.4.; conditions: pH 7.4; summary of the method: as §2
[38] = Effect of transition metal ion and complexing agent [Fe3+] (100 uM) +EDTA (10 uM) on the initial rate of oxygen consumption during the autooxidation; summary of the method: as §1
[39] = Initial rate of oxygen consumption during the autooxidation of the compound.; summary of the method: as §1
[40] = Influence of peroxidase enzyme (10 units/mL) on the initial rate of oxygen consumption at a pH of 7.4.; conditions: pH 7.4; summary of the method: as §4
[41] = Influence of ceruplasmin enzyme (21.0 units/mL) on the initial rate of oxygen consumption at a pH of 7.4.; conditions: pH 7.4; summary of the method: as §2
[42] = Effect of transition metal ion Mn2+ (100 uM) on the initial rate of oxygen consumption during the autooxidation; summary of the method: as §1
[43] = Influence of superoxide dismutase SOD (333 units/mL) on the transition metal Cu2+ (10 uM) ion mediated autoxidation.; summary of the method: as §3
[44] = Influence of tyrosinase enzyme (9 units/mL) on the initial rate of oxygen consumption at a pH of 7.4.; conditions: pH 7.4; summary of the method: as §2
[45] = Effect of transition metal ion [Fe2+] (100 uM) on the initial rate of oxygen consumption during the autooxidation; summary of the method: as §1
[46] = Influence of peroxidase enzyme (15 units/mL) on the initial rate of oxygen consumption at a pH of 7.4.; conditions: pH 7.4; summary of the method: as §4
[47] = Effect of complexing agent DTPA (0.5 uM) on the initial rate of oxygen consumption during the autooxidation; summary of the method: as §1

With `NCCc1c[nH]c2c(O)cc(O)cc12` the “Rate of O2 consumption” value [1] was 1490 nM/min, the “Rate of O2 consumption” value [2] was 712 nM/min and the “Rate of O2 consumption” value [3] was 252 nM/min. For the same compound, the “Rate of O2 consumption” value [4] was 51.3 nM/min, the “Rate of O2 consumption” value [5] was 192 nM/min and the “Rate of O2 consumption” value [6] was 58 nM/min. The “Rate of O2 consumption” value [7] was 645 nM/min, the “Rate of O2 consumption” value [8] was 125 nM/min and the “Rate of O2 consumption” value [9] was 61 nM/min. The “Rate of O2 consumption” value [10] was 638 nM/min, the “Rate of O2 consumption” value [11] was 48.5 nM/min and the “Rate of O2 consumption” value [12] was 54.5 nM/min. The “Rate of O2 consumption” value [13] was 71.4 nM/min, the “Rate of O2 consumption” value [14] was 39.2 nM/min and the “Rate of O2 consumption” value [15] was 68 nM/min. For the same compound, the “Rate of O2 consumption” value [16] was 39.6 nM/min, the “Rate of O2 consumption” value [17] was 70 nM/min and the “Rate of O2 consumption” value [18] was 328 nM/min. For the same compound, the “Rate of O2 consumption” value [19] was 32.1 nM/min, the “Rate of O2 consumption” value [20] was 453 nM/min and the “Rate of O2 consumption” value [21] was 86 nM/min. For the same compound, the “Rate of O2 consumption” value [22] was 85 nM/min, the “Rate of O2 consumption” value [23] was 81.2 nM/min and the “Rate of O2 consumption” value [24] was 51 nM/min. The “Rate of O2 consumption” value [25] was 50 nM/min, the “Rate of O2 consumption” value [26] was 36.7 nM/min and the “Rate of O2 consumption” value [27] was 240 nM/min. For the same compound, the “Rate of O2 consumption” value [28] was 79 nM/min, the “Rate of O2 consumption” value [29] was 23.6 nM/min and the “Rate of O2 consumption” value [30] was 2244 nM/min. For the same compound, the “Rate of O2 consumption” value [31] was 45.6 nM/min, the “Rate of O2 consumption” value [32] was 2367 nM/min and the “Rate of O2 consumption” value [33] was 1524 nM/min. For the same compound, the “Rate of O2 consumption” value [34] was 801 nM/min, the “Rate of O2 consumption” value [35] was 24.2 nM/min and the “Rate of O2 consumption” value [36] was 483 nM/min. The “Rate of O2 consumption” value [37] was 304 nM/min, the “Rate of O2 consumption” value [38] was 97 nM/min and the “Rate of O2 consumption” value [39] was 34.1 nM/min. The “Rate of O2 consumption” value [40] was 89 nM/min, the “Rate of O2 consumption” value [41] was 129 nM/min and the “Rate of O2 consumption” value [42] was 87 nM/min. The “Rate of O2 consumption” value [43] was 1583 nM/min, the “Rate of O2 consumption” value [44] was 126 nM/min and the “Rate of O2 consumption” value [45] was 628 nM/min. For the same compound, the “Rate of O2 consumption” value [46] was 102 nM/min and the “Rate of O2 consumption” value [47] was 24 nM/min.
